Test [1] has as its target T1, cGMP-dependent 3',5'-cyclic phosphodiesterase (Bos taurus, UniProt P14099).
T1 sequence (P14099 whole entry): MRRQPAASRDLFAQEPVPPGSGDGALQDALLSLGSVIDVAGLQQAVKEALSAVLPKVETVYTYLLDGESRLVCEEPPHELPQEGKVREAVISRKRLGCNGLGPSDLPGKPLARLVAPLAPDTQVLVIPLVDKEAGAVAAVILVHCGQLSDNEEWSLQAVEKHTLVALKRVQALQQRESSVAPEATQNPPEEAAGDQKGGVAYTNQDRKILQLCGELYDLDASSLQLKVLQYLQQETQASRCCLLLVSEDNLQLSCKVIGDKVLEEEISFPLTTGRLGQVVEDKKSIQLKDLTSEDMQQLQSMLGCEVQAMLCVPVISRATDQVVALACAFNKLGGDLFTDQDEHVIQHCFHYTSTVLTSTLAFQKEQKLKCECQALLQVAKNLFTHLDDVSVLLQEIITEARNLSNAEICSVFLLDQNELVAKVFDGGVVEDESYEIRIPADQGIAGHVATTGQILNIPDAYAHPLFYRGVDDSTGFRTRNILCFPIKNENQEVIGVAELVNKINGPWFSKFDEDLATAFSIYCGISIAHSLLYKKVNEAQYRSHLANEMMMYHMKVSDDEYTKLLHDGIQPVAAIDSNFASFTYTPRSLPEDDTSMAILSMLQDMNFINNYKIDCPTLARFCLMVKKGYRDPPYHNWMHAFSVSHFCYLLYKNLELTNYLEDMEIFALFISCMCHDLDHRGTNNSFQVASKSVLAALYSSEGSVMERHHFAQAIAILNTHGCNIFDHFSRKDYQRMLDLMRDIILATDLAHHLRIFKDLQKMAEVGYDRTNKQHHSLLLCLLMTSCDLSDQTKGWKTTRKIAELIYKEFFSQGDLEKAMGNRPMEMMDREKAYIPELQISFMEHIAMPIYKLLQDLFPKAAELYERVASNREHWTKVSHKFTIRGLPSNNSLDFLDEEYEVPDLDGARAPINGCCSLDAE
Put plainly: Inhibition of bovine adrenal gland Phosphodiesterase 2 (PDE2). Put shortly: (§1)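 Boiled, then snake-venom nucleotidase for 30 min at 37 °C, methanol stop, Dowex separation, scintillation counting. IC50 from log concentration-inhibition curve (≥4 points), mean of ≥2 duplicate experiments.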

Test [2] concerns the target cGMP-specific 3',5'-cyclic phosphodiesterase (Canis lupus familiaris, UniProt O77746). Put plainly: Inhibitory activity against canine lung Phosphodiesterase 5 (PDE5). Put shortly:
as §1

The target in a further test is Phosphodiesterase 1 (Rattus norvegicus, UniProt Q63421+Q9EPR9+Q01066). Put plainly: Inhibitory activity against rat heart Phosphodiesterase 1(PDE1). The test is classed as protein assay.
The target of test [3] is Phosphodiesterase 3 (Canis familiaris). Put plainly: Inhibitory activity against canine heart Phosphodiesterase 3 (PDE3).
The target in test [4] is Phosphodiesterase 4 (Canis familiaris). Put plainly: Inhibition of canine lung Phosphodiesterase 4 (PDE4).
Test [5] in a line: Relaxant effect on isolated rabbit corpus cavernosum. It is filed as functional, tissue-based, Oryctolagus cuniculus. The note with it: target entry is the homologue from another species.

Bounds are passed on as bounds.

Take `CCCc1nn(C)c2c(=O)[nH]c(-c3cc(S(=O)(=O)N4CCN(C)CC4)ccc3OCC)nc12`: the IC50 in test [1] was more than 10 µM.
For the compound `CNc1ccc(-n2c(C(=O)OC)c(-c3cc(OC)c(OC)c(OC)c3)c3cc(OC)c(OC)cc3c2=O)cc1`, the IC50 (in test [2]; against Phosphodiesterase 1; in test [3]) was more than 10 µM in each case.
Turning to `COC(=O)c1c(-c2cc(OC)c(OC)c(OC)c2)c2cc(OC)c(OC)cc2c(=O)n1Cc1ccccc1`, the IC50 in test [2] is 0.38 µM; against Phosphodiesterase 1, 3.1 µM; in test [3] it was more than 10 µM.
As for `COC(=O)c1c(-c2cc(OC)c(OC)c(OC)c2)c2cc(OC)c(OC)cc2c(=O)n1N1CCOCC1`, the IC50 in test [2] was 0.026 µM; at Phosphodiesterase 1 it was more than 10 µM; in test [3], more than 10 µM.
For `COC(=O)c1nc(O)c2cc(OC)c(OC)cc2c1-c1cc(OC)c(OC)c(OC)c1`, the values for the IC50 (in test [2]; on Phosphodiesterase 1; in test [3]) were 0.9 µM, more than 10 µM and more than 10 µM, respectively.
Turning to `COC(=O)c1c(-c2cc(OC)c(O)c(OC)c2)c2ccc(OCc3ccccn3)cc2c(=O)n1-c1ccc(N)cc1`, the IC50 in test [2] is 0.014 µM; against Phosphodiesterase 1 it was 2.6 µM; in test [3], more than 10 µM.
Regarding `COC(=O)c1c(-c2cc(OC)c(OC)c(OC)c2)c2cc(OC)c(OC)cc2c(=O)n1C1CCCC1`, the results for the IC50 (in test [2]; on Phosphodiesterase 1; in test [3]) were 0.58 µM, more than 10 µM and more than 10 µM, respectively.
As for `COC(=O)c1c(-c2cc(OC)c(Br)c(OC)c2)c2ccc(OCc3ccccn3)cc2c(=O)n1-c1ccc(N)cc1.Cl.Cl`, the IC50 was 0.75 µM in test [4]; 0.00022 µM in test [2]; 0.46 µM against Phosphodiesterase 1; 8.4 µM in test [3]; 2.8 µM in test [1]. Besides, in test [5], the EC30 is 0.044 µM.
As to `COC(=O)c1c(-c2cc(OC)c(OC)c(OC)c2)c2cc(OC)ccc2c(=O)n1-c1ccc(N)cc1.Cl`, the results for the IC50 (in test [2]; on Phosphodiesterase 1; in test [3]) were 0.097 µM, 3.9 µM and more than 10 µM, respectively.
Regarding `COc1cc(-c2c(C(=O)N(C)C)n(-c3ccc(N)cc3)c(=O)c3cc(OCc4ccccn4)ccc23)cc(OC)c1OC.Cl.Cl`, the IC50 is 2.1 µM in test [2], more than 10 µM against Phosphodiesterase 1 and more than 10 µM in test [3].
For the compound `COC(=O)c1c(-c2cc(OC)c(OC)c(OC)c2)c2cc(OC)c(OC)cc2c(=O)n1-c1cccc(N)c1.Cl`, the values for the concentration for half-maximal inhibition (IC50) (in test [2]; against Phosphodiesterase 1; in test [3]) were 0.25 µM, more than 10 µM and more than 10 µM, respectively.
For the compound `COC(=O)c1c(-c2cc(OC)c(OC)c(OC)c2)c2cc(OC)c(OC)cc2c(=O)n1-c1ccc(N(C)C)cc1.Cl`, the IC50 (in test [2]; against Phosphodiesterase 1; in test [3]) was more than 10 µM throughout.
In the case of `COC(=O)c1c(-c2cc(OC)c(OC)c(OC)c2)c2ccc(OCc3ccccc3)cc2c(=O)n1-c1ccc(N)cc1.Cl`, the IC50 is 6.1 µM in test [4]; 0.0012 µM in test [2]; 2.1 µM at Phosphodiesterase 1; more than 10 µM in test [3]; more than 10 µM in test [1]. This compound returned an EC30 in test [5] of 0.13 µM.
On to `COC(=O)c1c(-c2cc(OC)c(C)c(OC)c2)c2ccc(OCc3ccccn3)cc2c(=O)n1-c1ccc(N)cc1.Cl.Cl`, for which the IC50 is 1.7 µM in test [4]; 0.00039 µM in test [2]; 1.1 µM against Phosphodiesterase 1; more than 10 µM in test [3]; 3.5 µM in test [1]. For the same compound, it took 0.037 µM to reach the 30% level in test [5] (EC30).
Consider `CCOC(=O)c1c(-c2cc(OC)c(OC)c(OC)c2)c2ccc(OCc3ccccn3)cc2c(=O)n1-c1ccc(N)cc1.Cl.Cl`, for which the IC50 in test [2] is 0.018 µM; at Phosphodiesterase 1, 0.55 µM; in test [3], more than 10 µM.
For the compound `COC(=O)c1c(-c2cc(O)c(OC)c(OC)c2)c2ccc(OCc3ccccn3)cc2c(=O)n1-c1ccc(N)cc1.Cl.Cl`, the IC50 in test [2] is 0.0085 µM; against Phosphodiesterase 1, more than 10 µM.
On to `COc1cc(-c2c(C(N)=O)n(-c3ccc(N)cc3)c(=O)c3cc(OCc4ccccn4)ccc23)cc(OC)c1OC.Cl.Cl`, for which the IC50 in test [2] is 0.49 µM; against Phosphodiesterase 1 it was more than 10 µM; in test [3], more than 10 µM.
On to `COC(=O)c1c(-c2cc(OC)c(OC)c(OC)c2)c2ccc(OC)cc2c(=O)n1-c1ccc(N)cc1.Cl`, for which the IC50 in test [2] was 0.02 µM; against Phosphodiesterase 1, 1 µM; in test [3], more than 10 µM.
Taken in the same sequence, the figures for `COc1cc(-c2c(C(=O)O)n(-c3ccc(N)cc3)c(=O)c3cc(OCc4ccccn4)ccc23)cc(OC)c1OC.Cl.Cl` were 1.9 µM, more than 10 µM and more than 10 µM.
Turning to `COC(=O)c1c(-c2cc(OC)c(OC)c(OC)c2)c2ccc(OCc3cccnc3)cc2c(=O)n1-c1ccc(N)cc1.Cl.Cl`, the IC50 in test [4] was 3.6 µM; in test [2], 0.0011 µM; on Phosphodiesterase 1, 3.9 µM; in test [3] it was more than 10 µM; in test [1], more than 10 µM. Moreover, the EC30 in test [5] came to 0.0095 µM.
For the compound `COC(=O)c1c(-c2cc(OC)c(OC)c(OC)c2)c2cc(OC)c(OC)cc2c(=O)n1-c1ccc(N)cc1.Cl`, the results for the IC50 (in test [2]; against Phosphodiesterase 1; in test [3]) were 0.021 µM, more than 10 µM and 4.4 µM, respectively.
As to `CCOc1cc2c(-c3cc(OC)c(OC)c(OC)c3)c(C(=O)OC)n(-c3ccc(N)cc3)c(=O)c2cc1OCC.Cl`, the results for the IC50 (in test [2]; on Phosphodiesterase 1; in test [3]) were 0.027 µM, more than 10 µM and more than 10 µM, respectively.
In the case of `CNC(=O)c1c(-c2cc(OC)c(OC)c(OC)c2)c2ccc(OCc3ccccn3)cc2c(=O)n1-c1ccc(N)cc1.Cl.Cl`, the IC50 is 0.22 µM in test [2], more than 10 µM against Phosphodiesterase 1 and more than 10 µM in test [3].
Regarding `COC(=O)c1c(-c2cc(OC)c(OC)c(OC)c2)c2ccc(OCc3ccccn3)cc2c(=O)n1-c1ccc(N)cc1.Cl.Cl`, the IC50 is 0.001 µM in test [2], 1.3 µM against Phosphodiesterase 1 and more than 10 µM in test [1]. In test [5], it took 0.0079 µM to reach the 30% level (EC30).
For the compound `COC(=O)c1c(-c2cc(OC)c(OC)c(OC)c2)c2cc(OC)c(OC)cc2c(=O)n1-c1ccccc1`, the IC50 in test [2] was 0.03 µM; on Phosphodiesterase 1 it was more than 10 µM; in test [3] it was more than 10 µM.
Regarding `COC(=O)c1c(-c2cc(OC)c(OC)c(OC)c2)c2cc(OC)c(OC)cc2c(=O)n1-c1ccc(Cl)cc1`, the IC50 in test [2] was 0.17 µM; against Phosphodiesterase 1 it was more than 10 µM; in test [3], more than 10 µM.
`COC(=O)c1c(-c2cc(OC)c(OC)c(OC)c2)c2cc(OC)c(OC)cc2c(=O)n1-c1ccc(OC)cc1`: the IC50 (in test [2]; at Phosphodiesterase 1) was more than 10 µM each time.
For `COC(=O)c1c(-c2cc(OC)c(OC)c(OC)c2)c2cc(OC)c(OC)cc2c(=O)n1-c1ccc(O)cc1`, the IC50 was 0.11 µM in test [2], more than 10 µM on Phosphodiesterase 1 and more than 10 µM in test [3].
For `COC(=O)c1c(-c2cc(OC)c(OC)c(OC)c2)c2cc(OC)c(OC)cc2c(=O)n1C`, the values for the IC50 (in test [2]; against Phosphodiesterase 1; in test [3]) were 0.23 µM, 2.1 µM and 8.5 µM, respectively.
Taken in the same sequence, the figures for `COC(=O)c1c(-c2cc(OC)c(OC)c(OC)c2)c2cc(OC)c(OC)cc2c(=O)n1C1CCCCC1` were 0.23 µM, more than 10 µM and more than 10 µM.
On to `COC(=O)c1c(-c2cc(OC)c(OC)c(OC)c2)c2cc(OC)c(OC)cc2c(=O)n1-c1ccc(NC(C)=O)cc1`, for which the IC50 (in test [2]; at Phosphodiesterase 1; in test [3]) was more than 10 µM in each case.
For the compound `COC(=O)c1c(-c2cc(OC)c(OC)c(OC)c2)c2ccc(OCCc3ccccn3)cc2c(=O)n1-c1ccc(N)cc1`, the IC50 in test [2] was 0.005 µM; on Phosphodiesterase 1, more than 10 µM; in test [3], more than 10 µM.
With `COC(=O)c1c(-c2cc(OC)c(OC)c(OC)c2)c2cc(OC)c(OC)cc2c(=O)n1N1CCCCC1`, the IC50 in test [2] was 0.054 µM; at Phosphodiesterase 1 it was more than 10 µM; in test [3], more than 10 µM.

As usually defined, the IC50 is the concentration that gives 50% inhibition. Read a low IC50 as inhibition by little substance. The term EC30 denotes the point of the concentration-response curve where the effect stands at 30%.

The values are drawn from ChEMBL document CHEMBL1134770, “Novel, potent, and selective phosphodiesterase 5 inhibitors: synthesis and biological activities of a series of 4-aryl-1-isoquinolinone derivatives” (J Med Chem, 2001).
